# Measured values gathered from unrelated publications.
# ABL1 F317I non-phosphorylated: Tyrosine-protein kinase ABL1, non-phosphorylated (ABL1, Homo sapiens, UniProt P00519, F317I)
# ABL1 non-phosphorylated: Tyrosine-protein kinase ABL1, non-phosphorylated (ABL1, Homo sapiens, UniProt P00519)
# ABL1 Q252H phosphorylated: Tyrosine-protein kinase ABL1, phosphorylated (ABL1, Homo sapiens, UniProt P00519, Q252H)
# ABL1 phosphorylated: Tyrosine-protein kinase ABL1, phosphorylated (ABL1, Homo sapiens, UniProt P00519)
# ABL1 E255K: Tyrosine-protein kinase ABL1 (ABL1, Homo sapiens, UniProt P00519, E255K)
# ABL1 M351T phosphorylated: Tyrosine-protein kinase ABL1, phosphorylated (ABL1, Homo sapiens, UniProt P00519, M351T)
# ABL1 E255K phosphorylated: Tyrosine-protein kinase ABL1, phosphorylated (ABL1, Homo sapiens, UniProt P00519, E255K)
# ABL1 F317L phosphorylated: Tyrosine-protein kinase ABL1, phosphorylated (ABL1, Homo sapiens, UniProt P00519, F317L)
# ABL1 Y253F: Tyrosine-protein kinase ABL1 (ABL1, Homo sapiens, UniProt P00519, Y253F)
# ABL1 H396P phosphorylated: Tyrosine-protein kinase ABL1, phosphorylated (ABL1, Homo sapiens, UniProt P00519, H396P)
# ABL1 T315I phosphorylated: Tyrosine-protein kinase ABL1, phosphorylated (ABL1, Homo sapiens, UniProt P00519, T315I)
# ABL1 F317I phosphorylated: Tyrosine-protein kinase ABL1, phosphorylated (ABL1, Homo sapiens, UniProt P00519, F317I)
Structure (SMILES),target,test,setting,remaining binding [%]
CC1CCCN1c1nccc(-c2cnn3ncccc23)n1 (centres unmarked),"Tyrosine-protein kinase ABL1 (ABL1, Homo sapiens, UniProt P00519, M351T)",binding,1 µM,98
Cc1cnc(Nc2ccc(C(=O)N3CCC(N4CCCC4)CC3)cc2)nc1-c1cc2ccccc2s1,ABL1 F317I non-phosphorylated,"binding, competition with immobilised ligand",1 µM,100
COC(=O)Nc1nc2ccc(C(=O)c3ccccc3)cc2[nH]1,ABL1 non-phosphorylated,"cell-free assay, competition with immobilised ligand",10 µM,2
Nc1ncc2c(n1)-c1c([nH]c3ccc(C#CC4CC4)cc13)CCCC2,ABL1 Q252H phosphorylated,"binding, competition with immobilised ligand",1 µM,94
CN(c1ccnc(CNc2nc(Nc3ccc4c(c3)CC(=O)N4)ncc2C(F)(F)F)n1)S(C)(=O)=O,ABL1 phosphorylated,"cell-free assay, competition with immobilised ligand",1 µM,40
CN1CCN(c2ccc(Nc3nccc(-c4ccccc4)n3)cc2C(F)(F)F)CC1,ABL1 E255K,binding,10 µM,22
O=C(NCCCN1CCOCC1)c1ccc(Nc2nccc(-c3cc4ccccc4s3)n2)cc1,ABL1 non-phosphorylated,"binding, competition with immobilised ligand",1 µM,37
COc1cnc(Nc2cccc(S(N)(=O)=O)c2)nc1N1CCN(c2ccccc2)CC1,ABL1 M351T phosphorylated,"binding, competition with immobilised ligand",1 µM,98
C[C@@H](c1ccc(-n2cnc3c(N)ncnc32)cc1)N1CCc2nn(C)c(Cc3ccccc3)c2C1=O,ABL1 E255K phosphorylated,"binding, competition with immobilised ligand",0.1 µM,70
O=C(NCCCN1CCOCC1)c1ccc(Nc2ncc(Cl)c(-c3ccc(Cl)s3)n2)cc1,ABL1 F317I non-phosphorylated,"binding, competition with immobilised ligand",1 µM,100
CO[C@H]1CC[C@H](CNc2ccc(S(=O)(=O)NC(=O)c3ccc(N4CCN(CC5=C(c6ccc(Cl)cc6)CC(C)(C)CC5)CC4)cc3Oc3cnc4[nH]ccc4c3)cc2[N+](=O)[O-])CC1,ABL1 E255K phosphorylated,"binding, competition with immobilised ligand",1 µM,74
CCN1CCN(Cc2ccc(C(=O)Nc3ccc(C)c(Oc4ccc5c(c4)CC(=O)N5)c3)cc2C(F)(F)F)CC1,ABL1 M351T phosphorylated,"binding, competition with immobilised ligand",1 µM,55
COc1ncc2cc3ccccc3nc2c1C#N,ABL1 F317L phosphorylated,"cell-free assay, competition with immobilised ligand",5 µM,86
CN(c1nccc(-c2cnn3ncccc23)n1)C1CC1,ABL1 Y253F,binding,1 µM,100
O=C(Nc1c[nH]nc1C(=O)NC1CCNCC1)c1cc(F)cc(F)c1,"Tyrosine-protein kinase ABL1, non-phosphorylated (ABL1, Homo sapiens, UniProt P00519, T315I)","binding, competition with immobilised ligand",1 µM,100
CN(CCCC(F)(F)F)c1nccc(-c2cnn3ncccc23)n1,ABL1 Y253F,binding,1 µM,89
O=C(O)[C@H]1[C@H](Cn2nnc3ccccc3c2=O)CC[C@@H]1C(=O)c1ccc(OCCC2CCOCC2)cc1,ABL1 non-phosphorylated,"cell-free assay, competition with immobilised ligand",1 µM,80
C=CC(=O)N1CCC(C(=O)NCC(=O)N2CCN(c3nc(-c4cnc(N)nc4C(F)F)nc(N4CCOCC4)n3)CC2)CC1,ABL1 H396P phosphorylated,"binding, competition with immobilised ligand",1 µM,83
COc1cnc(Nc2cccc(S(N)(=O)=O)c2)nc1N1CCN(c2ccccc2)C(=O)C1,ABL1 phosphorylated,"binding, competition with immobilised ligand",1 µM,93
O=C(c1ccc(Nc2ncc(Cl)c(-c3ccc(Cl)s3)n2)cc1)N1CCC(N2CCCC2)CC1,ABL1 non-phosphorylated,"binding, competition with immobilised ligand",1 µM,4.3
Cc1cnn2ncc(-c3ccnc(N(C)C)n3)c2c1,"Tyrosine-protein kinase ABL1 (ABL1, Homo sapiens, UniProt P00519, Q252H)",binding,1 µM,100
CNC(=O)[C@@H]1CC[C@@H](n2c(-c3ccc4cnccc4c3)nc3ccc(C(=O)NCc4cccc(C(N)=O)c4)cc32)C1,ABL1 T315I phosphorylated,"binding, competition with immobilised ligand",1 µM,100
F[C@@H]1CCN(c2nccc(-c3cnn4ncccc34)n2)C1,ABL1 phosphorylated,binding,1 µM,79
O=C(c1ccc(Nc2ncc(Cl)c(-c3cc4ccccc4s3)n2)cc1)N1CCC(N2CCCC2)CC1,ABL1 F317L phosphorylated,"binding, competition with immobilised ligand",1 µM,54
CN(C)c1nccc(-c2cnn3ncccc23)n1,ABL1 Y253F,binding,1 µM,86
Cc1nc(Cc2cccc(C(F)(F)F)c2)sc1-c1ccc(C(N)=O)nc1,ABL1 Q252H phosphorylated,"cell-free assay, competition with immobilised ligand",1 µM,100
C[C@H]1CCN(c2nccc(-c3cnn4ncccc34)n2)C1,"Tyrosine-protein kinase ABL1 (ABL1, Homo sapiens, UniProt P00519, T315I)",binding,1 µM,82
N#Cc1ccc(Nc2ccc3[nH]c(=O)[nH]c3c2)c(Cl)c1,"Tyrosine-protein kinase ABL1, non-phosphorylated (ABL1, Homo sapiens, UniProt P00519, F317L)","cell-free assay, competition with immobilised ligand",1 µM,100
O=C(c1ccc(Nc2nccc(-c3cc4ccccc4s3)n2)cc1)N1CCC(N2CCCC2)CC1,ABL1 F317I non-phosphorylated,"binding, competition with immobilised ligand",1 µM,92
CCOCCn1cc(C(=O)Nc2ccc(-n3nc(-c4cccnc4)cc3C(F)(F)F)cn2)ccc1=O,ABL1 T315I phosphorylated,"cell-free assay, competition with immobilised ligand",1 µM,96
O=C(NCC1CCOCC1)c1n[nH]cc1NC(=O)c1c(F)cccc1F,ABL1 H396P phosphorylated,"binding, competition with immobilised ligand",1 µM,93
O=C(N[C@H]1CCCCC/C=C\C2C[C@@]2(C(=O)O)NC(=O)[C@@H]2C[C@@H](Oc3ccncc3)CN2C1=O)OC1CCCC1 (some centres unmarked),ABL1 F317I phosphorylated,binding,1 µM,96
N[C@@H]1CCN(c2nccc(-c3cnn4ncccc34)n2)C1,ABL1 E255K,binding,1 µM,100
Cc1c(C(=O)O)cc(-c2ccc(C3CCNCC3)cc2)c2ccc(-c3ccc(C(F)(F)F)cc3)cc12,ABL1 F317I phosphorylated,binding,1 µM,100
c1cncc(-c2cccc(Nc3nccc(NC4CCCCC4)n3)c2)c1,ABL1 T315I phosphorylated,"binding, competition with immobilised ligand",10 µM,73
